Measured values pooled from the literature.
Compare with care: the assays were run in different laboratories. ≈ marks a conversion by molar mass, not a printed value.

SMILES	target or system	observed	technique	strain	time	quantity	value
N.N.[Cl][Pt][Cl]	A-431	cell growth or viability	MTT	–	72 h	IC50	2.1 µM
Cn1c(COc2ccc3nc4ccc(=O)cc-4oc3c2)cnc1[N+](=O)[O-]	Mycobacterium tuberculosis	microbial growth	–	–	7 days	MIC90	> 256 µM
CCOC(=O)C1=C(C)NC(=O)NC1c1cn(-c2ccccc2)nc1-c1ccccc1 (stereo not shown)	Mycobacterium tuberculosis	microbial growth	resazurin	H37RV	–	MIC	62.1 µM
COc1c(N2CC3CCCN(C(=O)OC(C)(C)C)C3C2)c(F)cc2c(=O)c(C(=O)OCc3cnc([N+](=O)[O-])s3)cn(C3CC3)c12 (stereo not shown)	Mycobacterium tuberculosis	microbial growth	–	H37RV	–	MIC	> 8 µM
CC[C@@]1(O)C(=O)OCc2c1cc1n(c2=O)Cc2cc3ccccc3nc2-1	HepG2	cell growth or viability	MTT	–	48 h	IC50	10.1 µM
COc1cccc(/C=N/N2C(=O)c3ccccc3NC2c2cccc(OC)c2O)c1O (stereo not shown)	Mycobacterium tuberculosis	microbial growth	–	ATCC25177 H37RA	14 days	MIC	> 128 µg/mL
Cc1sc2c(c1C)C(c1ccc(Cl)cc1)=N[C@@H](CC(=O)OC(C)(C)C)c1nnc(C)n1-2	Ramos	cell growth or viability	ATP luminescence	–	72 h	IC50	0.545 µM
NNC(=O)c1ccncc1	Mycobacterium tuberculosis	microbial growth	–	ATCC25177 H37RA	14 days	MIC	8 µg/mL
CCOC(=O)C1=C(C)NC(=NN)NC1c1ccc(F)cc1 (stereo not shown)	Mycobacterium tuberculosis	microbial growth	resazurin	H37RV	–	MIC	85.5 µM
Cc1cc(C(=O)O)ccc1-c1c2ccc(=O)cc-2oc2cc(OCc3ccc([N+](=O)[O-])o3)ccc12	Mycobacterium tuberculosis	microbial growth	–	–	7 days	MIC90	240 µM (≈ 113 µg/mL)
CCOC(=O)C1=C(C)N(C(C)=O)C(=O)NC1c1cn(-c2ccccc2)nc1-c1ccccc1 (stereo not shown)	Mycobacterium tuberculosis	microbial growth	resazurin	H37RV	–	MIC	56.2 µM
C1N2CN3CN1CP(C2)C3.Cc1cc(C)n(C(C(=O)OC(C)C)n2nc(C)cc2C)n1.F[P-](F)(F)(F)(F)F.[Cu+]	A-431	cell growth or viability	MTT	–	72 h	IC50	11.3 µM
Cn1c([N+](=O)[O-])cnc1COc1ccc2nc3ccc(=O)cc-3oc2c1	Mycobacterium tuberculosis	microbial growth	–	–	7 days	MIC90	> 256 µM
